Screening data: PubChem BioAssay, Broad Institute
GASC1 inh: inhibitors of GASC-1 (KDM4C) histone demethylase, primary screen, biochemical, single concentration HTS. Lysine-specific demethylase 4C (Homo sapiens), Q9H3R0. GST-KDM4C 2-372, H3K9me3 peptide, LANCE TR-FRET. inhibition, % at 12.5 µM. actives 0.15% (n = 96,000);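 active = mean replicate inhibition above about 25%, with at least 55% of replicates also reaching it, limit read from the data, passing the limit was not always enough; inconclusive = only one of those two conditions met; inactive = neither condition met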
Target sequence (Q9H3R0 2-372 limits assumed): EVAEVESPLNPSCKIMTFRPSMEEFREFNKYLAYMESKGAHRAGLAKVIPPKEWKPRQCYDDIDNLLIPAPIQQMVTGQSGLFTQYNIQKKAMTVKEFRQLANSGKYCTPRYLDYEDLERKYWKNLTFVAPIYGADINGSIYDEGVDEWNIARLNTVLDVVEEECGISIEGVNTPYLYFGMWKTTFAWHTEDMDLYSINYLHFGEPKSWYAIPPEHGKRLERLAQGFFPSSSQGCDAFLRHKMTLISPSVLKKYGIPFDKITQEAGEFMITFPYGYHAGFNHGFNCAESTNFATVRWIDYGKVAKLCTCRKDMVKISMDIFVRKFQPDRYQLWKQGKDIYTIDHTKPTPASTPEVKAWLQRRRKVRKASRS
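Test system: N-terminal GST-fused human GASC-1 (KDM4C) fragment, residues 2-372; quantity: GASC-1 enzyme at 10 nM final in reaction; dosing: single dose; schedule: 30 min demethylation and 1 h detection at room temperature; signal: LANCE TR-FRET, excitation 340 nm, emissions 618 and 671 nm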
Pf Dd2 growth: P. falciparum Dd2 growth inhibitors, primary screen, SYBR Green fluorescence, single dose replicates. actives 2.3% (n = 94,000). 72 h; active compounds read low. activity change, % at 10 µM; in the data active = activity change below about -80%; inconclusive = no clear call, values can overlap the other calls
IDH1 R132H inh: inhibitors of IDH1 R132H reductase, primary screen, biochemical, plate reader, single point; Isocitrate dehydrogenase [NADP] cytoplasmic (Homo sapiens), O75874; diaphorase/resazurin fluorescence, 60 min; inhibition, % at 10 µM; actives 0.18% (n = 70,000); AID 624101, 2012; in the data active = inhibition above about 34%; inconclusive = no clear call, values can overlap the other calls; inactive = below about 11%;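 note: 0% = DMSO and 100% = no enzyme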
Target sequence (O75874 whole entry R132H): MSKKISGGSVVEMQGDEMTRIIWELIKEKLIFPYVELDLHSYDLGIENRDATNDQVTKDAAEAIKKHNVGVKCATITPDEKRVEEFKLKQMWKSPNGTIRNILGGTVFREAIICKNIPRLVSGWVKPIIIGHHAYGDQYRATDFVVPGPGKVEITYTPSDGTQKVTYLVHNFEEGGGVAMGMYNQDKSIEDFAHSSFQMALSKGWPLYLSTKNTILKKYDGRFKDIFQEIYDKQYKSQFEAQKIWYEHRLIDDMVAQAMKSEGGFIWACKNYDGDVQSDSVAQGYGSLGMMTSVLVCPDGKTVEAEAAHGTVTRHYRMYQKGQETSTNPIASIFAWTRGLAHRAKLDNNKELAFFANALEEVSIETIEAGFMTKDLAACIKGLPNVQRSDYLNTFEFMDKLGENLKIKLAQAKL
T cruzi growth-1: T. cruzi intracellular proliferation inhibitors, primary screen, cell-based, beta-gal Tulahuen parasites, NIH3T3 host, luminescence; T. cruzi beta-gal in NIH3T3, GalScreen luminescence, 90 h; inhibition, % at 8.34 µM; actives 5.9% (n = 77,000); AID 624255, 2012;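 active = mean inhibition above about 93%, with at least 55% of replicates each passing it, limit read from the data, passing the limit was not always enough; inconclusive = only one of those two conditions holds; inactive = neither condition holds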
T cruzi growth-2: T. cruzi intracellular proliferation inhibitors, confirmation, cell-based, NIH3T3 host, beta-gal parasite, luminescence, cherry-pick; shares compounds with T cruzi growth-1; T. cruzi beta-gal in NIH3T3, GalScreen luminescence, 90 h; inhibition, % at 8.35 µM; actives 72% (n = 5,600);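 active = mean replicate inhibition above about 95% and at least 55% of replicates individually reaching it, limit read from the data; inconclusive = only one of the two criteria is met; inactive = neither criterion is met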
T cruzi growth-3: inhibitors of intracellular T. cruzi replication, confirmation, NIH3T3 host cells, beta-gal parasites, cherry-pick, set 2; actives 21% (n = 5,600); AID 651740, 2012; inhibition, % at 2.09 µM; T. cruzi beta-gal in NIH3T3, GalScreen luminescence, 90 h; shares compounds with T cruzi growth-1;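 active = mean inhibition above about 95%, with at least 55% of replicates also reaching it, limit read from the data; inconclusive = meets just one of the two conditions; inactive = meets neither condition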;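 note: plate controls were neutral control median for no effect and positive control median for full effect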
NIH3T3 tox: cytotoxicity in mouse NIH/3T3 fibroblasts, confirmation, cytotoxicity control for T. cruzi proliferation inhibitor project, cell-based, cherry-pick, single point. shares compounds with T cruzi growth-1. NIH/3T3 viability, CellTiter-Glo ATP luminescence, 90 h. cytotoxicity (signal decrease), % at 8.35 µM. actives 14% (n = 5,600). AID 651742, 2012;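 active = mean signal decrease across replicates above about 35% based on untreated-well scatter, with enough replicates individually passing, limit read from the data; inconclusive = no rule stated though some were filed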;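 note: 0% = median of neutral control wells and 100% = median of positive control wells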
3T3 cytotox 2: NIH/3T3 fibroblast cytotoxicity, confirmation, cytotoxicity control, cell-based, cherry-pick, single point, set 2; shares compounds with T cruzi growth-1; inhibition, % at 24.9 µM; actives 56% (n = 5,600); NIH/3T3 viability, CellTiter-Glo ATP luminescence, 90 h;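 active = mean loss of cell viability signal at or above a set limit, and enough replicates individually reaching it; inconclusive = meets only the mean limit or only the replicate share; inactive = meets neither condition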;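 note: 0% = median of neutral control wells and 100% = median of positive control wells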
* = called active by the depositor; ? = inconclusive; · = no result given. In the library only some 5.8% were active in any assay of this set; here they are far more common.

SMILES | GASC1 inh | Pf Dd2 growth | IDH1 R132H inh | T cruzi growth-1 | T cruzi growth-2 | T cruzi growth-3 | NIH3T3 tox | 3T3 cytotox 2
O=C(NCCCN1CCOCC1)[C@@H]1[C@@H](CO)[C@@H]2Cn3c(ccc(C4=CCCC4)c3=O)[C@H]1N2 | -0.1 | 16.2 | · | ? | 51.5 | 10.9 | 16.8 | -4.1
COCC#Cc1ccc([C@H]2[C@@H](CO)N3CCCCN(Cc4cccnc4)C[C@@H]23)cc1 | -1.5 | -7.8 | · | 101.5* | 88.0 | 80.6 | -17.1 | 3.7
Cc1ccccc1S(=O)(=O)N1[C@H](C#N)[C@H](c2ccc(-c3ccccc3)cc2)[C@H]1CO | -1.2 | -12.7 | · | 103.4* | 98.2* | 65.9 | 40.5* | 47.3*
COc1ccc2c3c([nH]c2c1)[C@H](CO)NCC31CCN(S(=O)(=O)c2ccccc2)CC1 | -0.8 | -76.8 | · | · | · | · | · | ·
O=C(Nc1ccccc1F)N1CCCCN2[C@H](CO)[C@H](c3ccc(C4=CCCC4)cc3)[C@H]2C1 | -0.6 | -33.2 | · | 103.0* | 91.8 | 68.2 | 13.9 | 102.6*
O=C(CCCCCC(=O)N/N=C/c1ccco1)NO | · | · | -0.6 | · | · | · | · | ·
COC(=O)c1c(NC(=O)C(C)Oc2ccc(F)cc2)sc(C(C)=O)c1C (stereo not given) | · | · | 0.4 | · | · | · | · | ·
O=C(COc1ccc(CO)cc1)Nc1ccccc1 | · | · | -0.1 | · | · | · | · | ·
O=C(Nc1ccc(C(F)(F)F)cc1)Nc1ccc2c(c1)[C@H]1C[C@@H](CC(=O)N3CCc4ccccc4C3)O[C@@H](CO)[C@H]1O2 | -0.7 | -66.5 | 0.4 | 93.0 | · | · | · | ·
O=C(CC1(O)C(=O)N(Cc2cccc3ccccc23)c2ccccc21)c1ccccc1[N+](=O)[O-] (stereo not given) | · | · | -0.3 | · | · | · | · | ·
Cc1cccc(N(CC(=O)NC2CCCCCC2)S(C)(=O)=O)c1C | · | · | -0.1 | · | · | · | · | ·
C[C@H]1CN([C@@H](C)CO)C(=O)c2cccc(NC(=O)CCCCCC(=O)Nc3ccccc3N)c2O[C@@H]1CN(C)Cc1ccc2c(c1)OCO2 | 11.8 | -92.4* | · | 126.6* | 107.1* | 108.2* | -0.9 | 24.9*
CC(=O)N1CC2(C1)[C@@H](c1ccccc1)[C@@H](CO)N2Cc1ccccc1F | · | -3.6 | · | · | · | · | · | ·
Cc1ccc(-c2ccc3c(c2)O[C@@H](CN(C)C(=O)C2CCCCC2)[C@H](C)CN([C@H](C)CO)S3(=O)=O)cc1 | -1.6 | -79.4 | · | 111.7* | 101.2* | 86.8 | 21.1 | 106.7*
O=C(Nc1ccc(F)cc1)N1CCCCN2[C@H](C1)[C@H](c1ccc(C3=CCCCC3)cc1)[C@@H]2CO | -1.9 | -24.3 | · | 111.6* | 105.8* | 39.2 | -0.9 | 86.4*
CC(C)CC#Cc1ccc([C@H]2[C@H]3CN(C(=O)Nc4ccccc4)CCCCN3[C@H]2CO)cc1 | 8.3 | 4.1 | · | 100.9* | 98.3* | 90.6 | 26.8 | 83.3*
CC(NCC(O)CP(=O)(O)CC1CCCCC1)c1ccc(Cl)c(Cl)c1 (stereo not given) | · | · | -1.1 | · | · | · | · | ·
C[C@H]1CCCCO[C@@H](CN(C)S(=O)(=O)c2ccc(F)cc2)[C@@H](C)CN([C@@H](C)CO)C(=O)c2cc(NC(=O)NC3CCCCC3)ccc2O1 | -0.6 | -59.5 | -10.1 | 68.7 | · | · | · | ·
CN(C)C(=O)c1ccc(-c2ccc([C@H]3[C@@H](CO)N4CCCCN(Cc5cccnc5)C[C@H]34)cc2)cc1 | -0.4 | -7.0 | · | ? | 104.2* | 91.0 | 2.9 | -6.8
COc1ccccc1-c1ccc2c(c1)[C@H]1[C@H](CCN1C(=O)C1CCC1)[C@@H](CO)N2 | -0.8 | 6.7 | · | · | · | · | · | ·
C[C@@H]1CN([C@H](C)CO)C(=O)c2cc(NC(=O)Nc3ccc4c(c3)OCO4)ccc2O[C@@H](C)CCCCO[C@H]1CN(C)S(=O)(=O)c1ccc(Cl)cc1 | -0.6 | -75.6 | -0.2 | 101.0* | 108.5* | 43.3 | -12.9 | -10.2
C[C@H]1CN([C@@H](C)CO)C(=O)c2c(c3ccccc3n2C)-c2ccccc2CO[C@H]1CN(C)C(=O)Nc1ccc2c(c1)OCO2 | -0.7 | -63.4 | · | 71.7 | · | · | · | ·
C[C@@H]1CN([C@H](C)CO)C(=O)c2cccc(NC(=O)c3ccc(-c4nccs4)cc3)c2O[C@@H]1CN(C)Cc1ccc(-c2ccccc2)cc1 | -4.4 | -65.1 | -2.9 | 36.3 | · | · | · | ·
CN(C)CC(=O)N1CCCCN2[C@H](CO)[C@@H](c3ccc(-c4cccnc4)cc3)[C@@H]2C1 | -0.1 | -39.4 | · | 100.6* | 39.6 | -4.9 | -16.7 | -12.1
CC(C)(C)c1ccc(OCC(=O)Nc2ccccc2-c2nc3ccccc3s2)cc1 | · | · | 0.4 | · | · | · | · | ·
C[C@@H]1CCCCO[C@@H](CN(C)S(=O)(=O)c2ccc(Cl)cc2)[C@H](C)CN([C@@H](C)CO)C(=O)c2cc(NC(=O)Nc3ccc4c(c3)OCO4)ccc2O1 | 0.3 | -64.9 | 2.1 | 102.7* | 110.5* | 80.4 | -2.4 | -11.4
COc1ccc(CN(C)C[C@@H]2OCCCC[C@H](C)Oc3ccc(NC(=O)Nc4ccccc4)cc3C(=O)N([C@H](C)CO)C[C@@H]2C)cc1 | -1.3 | -23.0 | · | 113.8* | 88.0 | 109.3* | 42.7* | 107.3*
CCc1cnc(N2[C@H](C#N)[C@@H](c3ccc(-c4cccc(F)c4)cc3)[C@@H]2CO)s1 | -1.7 | -21.6 | · | ? | 104.4* | 52.0 | -3.9 | 100.0*
Cc1c(Br)ccc(NC(=O)CSc2nnnn2-c2ccccc2)c1C | · | · | 0.3 | · | · | · | · | ·
Cc1ccc(-c2ccc3c(c2)O[C@H](CN(C)C(=O)C2CCCCC2)[C@H](C)CN([C@@H](C)CO)S3(=O)=O)cc1 | -1.7 | -25.4 | -4.7 | 117.9* | 94.5 | 72.8 | 50.2* | 105.8*
